The full list was thinned out, with hits kept by preference.
CHOP UPR activ: apoptotic UPR (CHOP) activation | CHO-CHOP luciferase reporter, luminescence; percent of tunicamycin response over DMSO baseline | activation, % at 10 µM | actives 0.34% (n = 330,000);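 active means at 10 µM dose, activation of 40% or more, normalized to positive control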;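 further: 100% = tunicamycin at 10 µg/mL and 0% = DMSO alone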
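Evaluation: % reporter activation, DMSO baseline versus tunicamycin full activation; System: CHO-CHOP luciferase reporter cell line; Input: 500 cells/well; Incubation: 6 h compound treatment, 37 °C; Measured by: Steady-Glo luciferase luminescence; Dosing: one dose, 10 µM in 0.5% DMSO; Buffer or medium: F12 medium, 10% FBS; Benchmarks: positive tunicamycin 10 µg/mL, negative DMSO alone.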
CHOP inhibitor: inhibitors of CHOP induction in ER stress response. actives 3.8% (n = 220,000). CHO-K1 CHOP-promoter luciferase, tunicamycin-induced, 15-18 h. inhibition, % at 10 µM;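 active means compounds that reduced the stress-induced luciferase reporter signal by more than about 70% of percent inhibition, limit read from the data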;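 further: 0% = tunicamycin plus vehicle and 100% = wells without tunicamycin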
Dynein transport: dynein cargo transport inhibition; 3617.4 mouse cells, GR-EGFP nuclear translocation imaging; test concentration mostly 20 µM; stimulated with dexamethasone, 1 µM; stronger effect = lower value; z-score, hits read low; actives 0.47% (n = 220,000);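 active means plate z-score of nuclear minus cytoplasmic receptor signal below a set negative limit, without overly bright fluorescence or cell loss, cut at about -3.5 in these data, passing the limit was not always enough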;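 further: z-score of nuclear minus cytoplasmic ring GR-EGFP intensity difference per well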
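Buffer or medium – tet-free medium with charcoal-stripped serum · Signal – automated 10x imaging of fixed Hoechst-stained cells · Also added – dexamethasone agonist, 1.0 µM final, for 30 min · Incubation – induction 48 h, compound 1 h, agonist 30 min · Read-out – GR-EGFP nuclear translocation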
T cruzi inh: T. cruzi replication inhibition; inhibition, % (concentration not given with the values); T. cruzi beta-gal in NIH3T3, luminescence, 90 h; actives 1.4% (n = 300,000);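 active means mean inhibition across valid replicates above about 55%, limit read from the data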;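 further: signal also drops with host cell toxicity which is not excluded here; 0% = plate median of DMSO wells and 100% = zero luminescence signal; higher percent means less beta-gal luminescence so fewer parasites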
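Assay system: NIH/3T3 fibroblasts plus reporter T. cruzi. Amount: NIH/3T3 cells, 5,000 per well. Buffer or medium: DMEM, 2% fetal bovine serum. Doses: compound pinned at 50 nL/well, DMSO. Schedule: ≥90 h infection period, 3 h prior cell attachment. Signal: luminescent β-galactosidase signal after 60 min lysis. Read-out: parasite load inhibition, %.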
L major viab: inhibitors of Leishmania major promastigote growth; Leishmania major promastigotes, resazurin fluorescence viability; inhibition, % at 10 µM; actives 9% (n = 200,000); AID 1063; in the data active means inhibition above about 50%;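 further: promastigotes grown with compound for 44 hours at 28 °C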
XBP1 UPR activ: activators of adaptive arm of unfolded protein response (XBP1) | CHO-XBP1 luciferase reporter, IRE1-XBP1 UPR activation, luminescence; percent of tunicamycin response, DMSO as zero | activation, % at 20 µM | actives 0.33% (n = 330,000) | AID 463104;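 active means versus positive control, 20 µM dose yields 30% or more activation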;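 further: 100% = tunicamycin at 10 µg/mL and 0% = DMSO only wells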
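Material: CHO cell line with stable XBP1 luciferase reporter; schedule: 16-18 h cell attachment at 37 °C, then 6 h compound exposure; signal: glow luminescence from Steady-Glo reagent; medium: serum-containing F12 medium, 10% FBS; benchmarks: tunicamycin 10 µg/mL and vehicle-only wells; read-out: percent activation relative to tunicamycin reference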
XBP1 UPR conf: confirmation of adaptive unfolded protein response (XBP1) activators | CHO-XBP1 IRE1-XBP1 luciferase reporter, luminescence | actives 63% (n = 1,000) | activation, % at 20 µM | shares compounds with XBP1 UPR activ;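 active means reporter signal at least 30% of the positive control's activation in two or more of four replicate wells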;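 further: plate controls were DMSO negative control for no effect and tunicamycin 10 µg/mL positive control for full effect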
The depositor's hits bear a star.

Screening Cc1cc(C)c(/C=N/NC(=O)c2nnn(-c3nonc3N)c2CN2CCC(C)CC2)c(C)c1 returned CHOP UPR activ 1.7, T cruzi inh 36.0, XBP1 UPR activ 31.5* and XBP1 UPR conf 5.9.
Screening Cc1ccc(NC(=O)c2c(C)nc3sc(C(=O)NC4CCCC4)c(N)c3c2-c2ccco2)c(C)c1 returned CHOP UPR activ 26.1, CHOP inhibitor 37.5, Dynein transport 1.8, T cruzi inh 6.4, L major viab -3.9, XBP1 UPR activ 62.7* and XBP1 UPR conf 104.8*.
`CC(=O)c1ccc(NS(=O)(=O)c2ccccc2)cc1` gave CHOP UPR activ -0.5, CHOP inhibitor 38.4, Dynein transport -0.0942, T cruzi inh -8.1, L major viab 8.2 and XBP1 UPR activ -1.2.
`O=C(NCCC1CCCCN1S(=O)(=O)c1ccccc1)C(=O)NCc1cccnc1` (stereo unspecified) gave CHOP UPR activ 1.3, T cruzi inh 3.0 and XBP1 UPR activ 1.5.
Screening COc1ccc(/C=C/C(=O)NC(=S)NCCc2ccc(OC)c(OC)c2)cc1 returned CHOP UPR activ -0.7, CHOP inhibitor 88.2*, Dynein transport -0.238, T cruzi inh -78.6, L major viab -3.6, XBP1 UPR activ 69.3* and XBP1 UPR conf 1.1.
`CCc1ncc(CN2CCC(C(=O)Nc3cccc(-c4cscn4)c3)CC2)cn1` gave CHOP UPR activ -1.5, T cruzi inh 10.1 and XBP1 UPR activ -3.1.
CCc1ccc(OCCNc2cc(N3CCNC(C)C3)ccc2[N+](=O)[O-])cc1 (stereo unspecified) was read as CHOP UPR activ 5.4, XBP1 UPR activ 56.3* and XBP1 UPR conf 68.3*.
Screening O=C(Nc1ccc(Cl)cc1)Nc1ccccc1Sc1ncc([N+](=O)[O-])s1 returned CHOP UPR activ 11.6, CHOP inhibitor 36.8, Dynein transport -1.92, T cruzi inh 18.0, XBP1 UPR activ 39.7* and XBP1 UPR conf 31.3*.
For O=c1[nH]c(CSc2ncnc3sc(-c4ccccc4)cc23)nc2ccccc12 the results were CHOP UPR activ 0.9, CHOP inhibitor -15.0, Dynein transport -0.114, T cruzi inh 23.7, XBP1 UPR activ 86.7* and XBP1 UPR conf 142.0*.
`C=C1CCc2c([nH]c3ccc(OCC(C)C)cc23)C1=O` gave CHOP UPR activ -5.3, T cruzi inh 47.6 and XBP1 UPR activ -2.8.
CC[C@]12c3[nH]c4ccc(OC)cc4c3CCN1C(=O)C(CC(=O)NCCc1ccccn1)C[C@@H]2C(=O)N1CCN(C(=O)c2ccco2)CC1 (stereo partly specified) was read as CHOP UPR activ 4.1 and XBP1 UPR activ 0.4.
`CC(CC(=O)N(CCC1=CCCCC1)c1c(N)n(Cc2ccccc2)c(=O)[nH]c1=O)c1ccccc1` (stereo unspecified) gave CHOP UPR activ 5.9, T cruzi inh 5.9, XBP1 UPR activ 39.7* and XBP1 UPR conf 15.9.
For O=C(/C(=C(\[O-])c1ccccc1)[n+]1ccc2ccccc2c1)c1ccc([N+](=O)[O-])cc1 the results were CHOP UPR activ 0.5, CHOP inhibitor 0.3, Dynein transport 0.675, T cruzi inh 1.4, L major viab -12.7 and XBP1 UPR activ -0.7.
Screening COc1ccc([N+](=O)[O-])cc1COc1ccc2c(-c3ccccc3)cc(=O)oc2c1 returned CHOP UPR activ 5.8, CHOP inhibitor 17.7, Dynein transport -0.208, T cruzi inh -14.1, L major viab -1.1, XBP1 UPR activ 47.5* and XBP1 UPR conf 142.6*.
For COc1ccccc1N1CCN(S(=O)(=O)/C=C/c2ccccc2)CC1 the results were CHOP UPR activ -1.7, CHOP inhibitor 28.8, Dynein transport -0.449, T cruzi inh -10.2, L major viab 3.4 and XBP1 UPR activ -0.2.
`Cc1ccc(NC(=O)c2nc[nH]c2C(=O)NCCCNC(=O)c2[nH]cnc2C(=O)Nc2ccc(C)cc2)cc1` gave CHOP UPR activ 3.5, XBP1 UPR activ 61.1* and XBP1 UPR conf 34.2*.
N#C/C(=C/c1ccc(N2CCCC2)c([N+](=O)[O-])c1)c1nc2ccccc2[nH]1 was read as CHOP UPR activ 12.1, CHOP inhibitor 78.4*, Dynein transport -0.0962, T cruzi inh 11.4, L major viab -3.6, XBP1 UPR activ 131.4* and XBP1 UPR conf 87.2*.
Screening O=C(CCc1ccccc1F)N1CCN(c2ccc(C(F)(F)F)cn2)CC1 returned CHOP UPR activ -1.2, T cruzi inh 15.6 and XBP1 UPR activ -1.8.
For CCOc1cc(CNC(C)(C)CO)cc(Br)c1OCc1ccc(Cl)cc1Cl the results were CHOP UPR activ 2.6, CHOP inhibitor 92.4*, Dynein transport -2.31, T cruzi inh 50.7, L major viab 99.9*, XBP1 UPR activ 83.0* and XBP1 UPR conf 100.3*.
`O=C(Nc1ccc2c(c1)OCO2)c1cc(-c2cccc(O)c2)on1` gave CHOP UPR activ 8.9, T cruzi inh 4.2 and XBP1 UPR activ -0.6.
For COC(=O)[C@@]1(Cc2ccc(OC)cc2)[C@H]2c3cc(C(=O)N4CCCC4)n(CCO)c3C[C@H]2CN1C(=O)c1ccccc1 the results were CHOP UPR activ 0.0, CHOP inhibitor 17.4, Dynein transport -1.49, L major viab -0.1 and XBP1 UPR activ -0.5.
Screening COc1ccc(-c2sc3ccccc3c2-c2ccc(OCCN(C)C)cc2)cc1 returned CHOP UPR activ 12.3, XBP1 UPR activ 43.7* and XBP1 UPR conf 57.9*.
O=S(=O)(c1ccc(Cl)cc1)N1CCCCCC1 was read as CHOP UPR activ 0.2, T cruzi inh 6.2 and XBP1 UPR activ 0.7.
Screening CCn1cnc2sc(C(=O)Oc3cccc(C)c3)c(C)c2c1=O returned CHOP UPR activ 3.2, CHOP inhibitor -20.2, Dynein transport 1.45, T cruzi inh 1.6, L major viab 40.9 and XBP1 UPR activ 6.2.
Screening O=C(CCN1C(=O)/C(=C/c2ccc(Cl)cc2)SC1=S)NC1C=CS(=O)(=O)C1 (stereo unspecified) returned CHOP UPR activ 0.3, T cruzi inh -10.3 and XBP1 UPR activ 0.3.
Screening Cc1cc(C(=O)NNC(=O)c2ccccc2[N+](=O)[O-])c(C)o1 returned CHOP UPR activ 2.5, XBP1 UPR activ 58.6* and XBP1 UPR conf 2.0.
Screening CN(C)CCCN(C(=O)c1ccc(S(=O)(=O)N2CCc3ccccc3C2)cc1)c1nc2ccc(F)cc2s1 returned CHOP UPR activ 24.5, T cruzi inh 24.8, XBP1 UPR activ 31.3* and XBP1 UPR conf 71.2*.

Bioassay records from PubChem.
